In ChEMBL document CHEMBL5032499, “A Druglike Small Molecule that Targets r(CCUG) Repeats in Myotonic Dystrophy Type 2 Facilitates Degradation by RNA Quality Control Pathways” (J Med Chem, 2021):
The source made the active and inactive calls. No cut-off for these calls is given here.

Legend:
[1] = Induction of disruption of r(CCUG)12-MBNL1 complex (unknown origin) incubated for 15 mins by TR-FRET assay; parameters: species or system Homo sapiens
In short: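 Biotinylated r(CCUG)12 was folded at 60 °C for 5 min in 20 mM HEPES pH 7.5, 110 mM KCl, 10 mM NaCl. It was then brought to assay buffer (plus 2 mM MgCl2, 2 mM CaCl2, 5 mM DTT, 0.1% BSA, 0.5% Tween-20) and preincubated 15 min with MBNL1-His6 (final 80 nM RNA, 60 nM protein). Compound was added for 15 min, then streptavidin-XL665 (40 nM) and anti-His6-Tb (0.44 ng/μL) for 30 min at room temperature. TR-FRET 545/665 ratios were read; IC50 was taken from dose-response fits.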

[2] = test system: Fibroblast; test: Cytotoxicity against DM2 patient derived fibroblast assessed as cell viability at 5 uM incubated for 48 hrs by Cell Titre-Glo assay; format: cell-based; details: human
In short: (§1)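 DM2 patient-derived fibroblasts were grown in high-glucose DMEM with 20% FBS at 37 °C, 5% CO2. After 48 h of compound treatment, viability was read as CellTiter-Glo luminescence after 10 min at room temperature (n = 6 replicates, one independent experiment).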

[3] = species: Homo sapiens; test: Binding affinity to r(GACAGCCUGCUGUC)2 duplex (unknown origin) assessed as positive phase signal at 300 uM by waterLOGSY NMR spectroscopy
In short: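 For WaterLOGSY NMR, each compound at 300 μM was run alone or with 15 μM RNA (20:1 compound:RNA) in H2O containing 5% D2O by volume.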

[4] = species: Homo sapiens; test: Binding affinity to r(GACAGCCUGCUGUC)2 (unknown origin) duplex assessed as resonance shift in H6 and H8 protons of RNA […] by 1D NMR spectroscopy
In short: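 For 1D NMR, RNA at 100 μM in 100% D2O was titrated with compound at 0.5, 1.0, 1.5 and 2.0 compound:RNA molar ratios, each in a separate sample.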

[5] = test system: Fibroblast; test: Cytotoxicity against DM2 patient derived fibroblast assessed as cell viability upto 20 uM incubated for 48 hrs by Cell Titre-Glo assay; format: cell-based; details: human; in short: as §1
[6] = species: Homo sapiens; test: Inhibition of r(CCUG)12-MBNL1 complex formation (unknown origin) assessed as rescue of IR exon 11 splicing defect at 5 uM by RT-PCR analysis; parameters: scale not given: the % may be the effect or the level left
In short: (§2)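 DM2 patient fibroblasts were treated at ~40% confluency for 48 h. About 1 μg of total RNA was reverse transcribed, and IR exon 11 was PCR-amplified for 35 cycles (95 °C/58 °C/72 °C). Products were resolved on 2% agarose stained with ethidium bromide and quantified by densitometry. Percent rescue was calculated as (DM2 untreated − treated exclusion)/(DM2 untreated − WT exclusion) × 100.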

[7] = species: Homo sapiens; test: Inhibition of r(CCUG)12-MBNL1 complex formation (unknown origin) assessed as rescue of IR exon 11 splicing defect at 1 uM by RT-PCR analysis; parameters: scale not given: the % may be the effect or the level left; in short: as §2

Row | IC50 [1] | Structure (SMILES) | other results
1 | 0.3 µM | Cc1ccc2nc(Nc3ccc4nc(NCC(C)C)sc4c3)nc(NCCCO)c2c1 | Activity [2]: Toxic
2 | 80 µM | Cc1ccccc1Nc1nc(NCCCO)c2ccccc2n1 | –
3 | 200 µM | Cc1ccc2nc(Nc3ccc4nc(-c5ccc6[nH]ccc6c5)sc4c3)nc(NCCCO)c2c1 | –
4 | 40 µM | CN(C)c1ccc(Nc2nc(NCCCO)c3ccccc3n2)cc1 | Activity [3]: Active; Activity [4]: Active; Activity [5]: Non-Toxic
5 | 200 µM | OCCCNc1nc(Nc2cccc(O)c2)nc2ccccc12 | –
6 | 200 µM | OCCCNc1nc(Nc2ccc3c(c2)OCCO3)nc2c(F)cccc12 | –
7 | 80 µM | CC(=O)Nc1cccc(Nc2nc(N(C)C)c3ccccc3n2)c1 | –
8 | 135 µM | CCNc1nc(Nc2cccc(O)c2)nc2ccccc12 | –
9 | 85 µM | C=CCNc1nc(Nc2ccc(O)cc2)nc2ccccc12 | –
10 | 200 µM | CC(=O)Nc1ccc(Nc2nc(NCCCO)c3ccccc3n2)cc1 | –
11 | 70 µM | COc1cc(-c2nc3cc(-n4cnnn4)ccc3[nH]2)ccc1OCCN1CCCC1 | –
12 | 10 µM | Cc1ccc2nc(Nc3ccc4nc(N(CCO)CCO)sc4c3)nc(NCCCO)c2c1 | –
13 | 100 µM | CC(=O)c1cccc(Nc2nc(N(C)C)c3ccccc3n2)c1 | –
14 | 20 µM | Cc1ccc2nc(Nc3ccc4nc(NCCOCc5ccccc5)sc4c3)nc(NCCCO)c2c1 | –
15 | 10 µM | Cc1nc2ccc(Nc3nc(NCCCO)c4ccccc4n3)cc2o1 | –
16 | 200 µM | Cc1ccc2nc(Nc3ccc4nc(C(N)=O)sc4c3)nc(NCCCO)c2c1 | –
17 | 200 µM | COC(=O)c1cccc(Nc2nc(N)c3ccccc3n2)c1 | –
18 | 0.3 µM | Cc1ccc2nc(Nc3ccc4nc(NCCN5CCOCC5)sc4c3)nc(NCCCO)c2c1 | Activity [2]: Toxic
19 | 100 µM | COc1cccc(Nc2nc(NCCCO)c3ccccc3n2)c1 | –
20 | 75 µM | CC(=O)c1cccc(Nc2nc(NCCCO)c3ccccc3n2)c1 | –
21 | 0.2 µM | Cc1ccc2nc(Nc3ccc4nc(N5CCOCC5)sc4c3)nc(NCCCO)c2c1 | Activity [2]: Toxic

Row | IC50 [1] | Structure (SMILES) | other results
22 | 105 µM | Cc1cccc2c(NCCCO)nc(Nc3ccc4c(c3)OCCO4)nc12 | –
23 | 30 µM | Cc1ccc2nc(Nc3ccc4cnn(C)c4c3)nc(NCCCO)c2c1 | Activity [2]: Toxic
24 | 200 µM | CN(c1ccc2c(c1)OCCO2)c1nc(NCCCO)c2ccccc2n1 | –
25 | 30 µM | Cn1ncc2ccc(Nc3nc(NCCCO)c4ccccc4n3)cc21 | –
26 | 80 µM | CN(C)c1nc(Nc2ccc3c(c2)OCCO3)nc2ccccc12 | –
27 | 200 µM | Cc1ccc2nc(Nc3ccc4nc(-c5ccccc5C)sc4c3)nc(NCCCO)c2c1 | –
28 | 200 µM | CN(C)c1ccc(Nc2nc(N3CCOCC3)c3ccccc3n2)cc1 | –
29 | 1 µM | Cc1ccc2nc(Nc3ccc4nc(NCC(C)(C)O)sc4c3)nc(NCCCO)c2c1 | Activity [6]: 30%; Activity [2]: Non-Toxic
30 | 70 µM | CC(O)c1cccc(Nc2nc(N3CCCC3)c3ccccc3n2)c1 (stereo not given) | –
31 | 85 µM | COc1cccc(Nc2nc(N(C)C)c3ccccc3n2)c1 | –
32 | 90 µM | OCCCNc1nc(Nc2ccc3c(c2)OCCO3)nc2c1CCCC2 | –
33 | 45 µM | CC(=O)Nc1ccc(Nc2nc(NCC3CCCO3)c3ccccc3n2)cc1 (stereo not given) | Activity [3]: Active; Activity [4]: Active; Activity [5]: Non-Toxic
34 | 30 µM | CCNc1nc(Nc2ccc(NC(C)=O)cc2)nc2ccccc12 | Activity [3]: inactive
35 | 105 µM | Cc1ccc2nc(Nc3ccc4nc(NCc5ccc6c(c5)OCO6)sc4c3)nc(NCCCO)c2c1 | –
36 | 70 µM | CN(C)c1nc(Nc2ccc(O)cc2)nc2ccccc12 | –
37 | 35 µM | CC(=O)Nc1ccc(Nc2nc(N3CCCC3)c3ccccc3n2)cc1 | Activity [3]: inactive
38 | 170 µM | OCCCNc1nc(Nc2ccc3c(c2)OC(F)(F)O3)nc2ccccc12 | –
39 | 150 µM | Cc1ccc(Nc2nc(NCCCO)c3ccccc3n2)cc1 | –
40 | 200 µM | Cc1n[nH]c2nc(Nc3ccc4c(c3)OCCO4)nc(NCCCO)c12 | –
41 | 190 µM | CC(C)(C)C(Cn1ccnc1)NC(=O)Nc1ccc2[nH]ncc2c1 (stereo not given) | –
42 | 70 µM | CN1CCOc2cc(Nc3nc(NCCCO)c4ccccc4n3)ccc21 | –

Row | IC50 [1] | Structure (SMILES) | other results
43 | 20 µM | Cc1ccc2nc(Nc3ccc4nc(-c5cc[nH]n5)sc4c3)nc(NCCCO)c2c1 | –
44 | 60 µM | OCCCNc1nc(Nc2ccc3c(c2)OCCO3)nc2ccc(F)cc12 | –
45 | 70 µM | CC(=O)Nc1cccc(Nc2nc(N3CCCC3)c3ccccc3n2)c1 | –
46 | 50 µM | OCCCNc1nc(Nc2ccc3c(c2)OCCO3)nc2ccccc12 | Activity [3]: Active; Activity [4]: Active; Activity [5]: Non-Toxic; Activity [6]: 50%; Activity [7]: 12%
47 | 40 µM | COc1ccc(Nc2nc(NCCCO)c3ccccc3n2)cc1 | Activity [3]: Active; Activity [4]: Active; Activity [5]: Non-Toxic
48 | 75 µM | CN(C)c1nc(Nc2cccc(O)c2)nc2ccccc12 | –
49 | 200 µM | OCCCNc1nc(Nc2ccc3c(c2)OCCO3)nc2cc(F)ccc12 | –
50 | 165 µM | OCCCNc1nc(Nc2ccccc2)nc2ccccc12 | –
51 | 50 µM | CN(C)c1nc(Nc2ccc(C(N)=O)cc2)nc2ccccc12 | Activity [3]: inactive
52 | 0.4 µM | Cc1ccc2nc(Nc3ccc4nc(NC5CCN(Cc6ccccc6)CC5)sc4c3)nc(NCCCO)c2c1 | Activity [2]: Toxic
53 | 90 µM | CC(=O)Nc1cccc(Nc2nc(NCC3CCCO3)c3ccccc3n2)c1 (stereo not given) | –
54 | 105 µM | CNc1nc(Nc2cccc(O)c2)nc2ccccc12 | –
55 | 10 µM | Cc1ccc2nc(Nc3ccc4nc(NCCc5ccc(S(N)(=O)=O)cc5)sc4c3)nc(NCCCO)c2c1 | –
56 | 1 µM | Cc1ccc2nc(Nc3ccc4nc(N5CCN(C)CC5)sc4c3)nc(NCCCO)c2c1 | Activity [2]: Toxic
57 | 200 µM | Cc1ccc2nc(Nc3ccc4nc(-c5cccc(F)c5)sc4c3)nc(NCCCO)c2c1 | –
58 | 200 µM | OCCCNc1nc(Nc2ccc3c(c2)OCO3)nc2ccccc12 | –
59 | 200 µM | OCCCNc1nc(Nc2ccc3c(c2)OCCO3)nc2c1COC2 | –
60 | 135 µM | OCCCNc1nc(Nc2cccc(F)c2)nc2ccccc12 | –
61 | 95 µM | OCCCNc1nc(Nc2ccc(O)cc2)nc2ccccc12 | –
62 | 200 µM | CCOc1cc(-c2nc3cc(-n4cnnn4)ccc3[nH]2)ccc1O | –
63 | 100 µM | CCNc1nc(Nc2ccc(O)cc2)nc2ccccc12 | –

Row | IC50 [1] | Structure (SMILES) | other results
64 | 95 µM | CC(O)c1cccc(Nc2nc(N(C)C)c3ccccc3n2)c1 (stereo not given) | –
65 | 4 µM | Cc1ccc2nc(Nc3ccc4nc(NCCN(C)C)sc4c3)nc(NCCCO)c2c1 | Activity [6]: inactive; Activity [2]: Non-Toxic; Activity [7]: inactive
66 | 135 µM | Cc1c(Nc2nc(NCCCO)c3ccccc3n2)ccc2c1OCCO2 | –
67 | 70 µM | CCn1nc(CNC(=O)CN(C)C2CCNCC2)c2ccccc21 | –
68 | 10 µM | Cc1ccc2nc(Nc3ccc4nc(C)oc4c3)nc(NCCCO)c2c1 | –
69 | 7 µM | Cc1nc2ccc(Nc3nc(NCCCO)c4ccccc4n3)cc2s1 | –
70 | 60 µM | CN(C)c1ccc(Nc2nc(N(C)C)c3ccccc3n2)cc1 | –
71 | 200 µM | Cn1nc(Nc2nc(NCCCO)c3ccccc3n2)c2ccccc21 | –
72 | 110 µM | CC(=O)Nc1cccc(Nc2nc(NCCCO)c3ccccc3n2)c1 | –
73 | 155 µM | CN1CCN(c2nc(Nc3ccc(O)cc3)nc3ccccc23)CC1 | –
74 | 50 µM | COc1ccc(Nc2nc(NCCO)c3ccccc3n2)cc1Cl | –
75 | 200 µM | COCCn1cncc1CNC(=O)Nc1ccc2cnn(C)c2c1 | –
76 | 200 µM | Cc1ccc2nc(Nc3ccc4nc(-c5ccc(F)cc5)sc4c3)nc(NCCCO)c2c1 | Activity [2]: Toxic
77 | 110 µM | Cc1ccc2nc(Nc3ccc4nc(NCCOc5ccccc5)sc4c3)nc(NCCCO)c2c1 | –
78 | 65 µM | COc1ccc(Nc2nc(N(C)C)c3ccccc3n2)cc1 | –
79 | 105 µM | CCOc1ccc(C(=O)Nc2cc(-c3nc4ccccc4[nH]3)ccc2Cl)cc1[N+](=O)[O-] | –
80 | 12.7 µM | Cc1ccc2nc(Nc3ccc4c(c3)OCCO4)nc(NCCCO)c2c1 | –
81 | 60 µM | CC(=O)Nc1ccc(Nc2nc(NCCO)c3ccccc3n2)cc1 | –
